In test [1] the target is Adenosine receptor A2a (Rattus norvegicus) (UniProt P30543). Nature of the test: Displacement of [3H]MSX2 from adenosine receptor A2A in rat brain striatum membranes at 0.1 uM incubated for 30 mins by radioligand competition assay relative to control. The note with it: Cell membrane. A digest of the protocol:
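A2A binding, [3H]MSX-2 1.0 nM. Membranes: rat brain striatum, or HEK293 cells expressing human A2A. Adenosine deaminase preincubation 20 min, then 30 min at rt in 50 mM Tris-HCl pH 7.4 with 2.5% DMSO. Nonspecific binding defined by 50 µM NECA. GF/B filtration, scintillation counting. Single-concentration percent inhibition, ≥3 experiments in duplicate or triplicate.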
A general note: Displacement assays read how much labelled ligand stays bound in the presence of the test substance.

Test [2] deals with T1, Adenosine receptor A1 (Rattus norvegicus, UniProt P25099).
T1 sequence (P25099 whole entry): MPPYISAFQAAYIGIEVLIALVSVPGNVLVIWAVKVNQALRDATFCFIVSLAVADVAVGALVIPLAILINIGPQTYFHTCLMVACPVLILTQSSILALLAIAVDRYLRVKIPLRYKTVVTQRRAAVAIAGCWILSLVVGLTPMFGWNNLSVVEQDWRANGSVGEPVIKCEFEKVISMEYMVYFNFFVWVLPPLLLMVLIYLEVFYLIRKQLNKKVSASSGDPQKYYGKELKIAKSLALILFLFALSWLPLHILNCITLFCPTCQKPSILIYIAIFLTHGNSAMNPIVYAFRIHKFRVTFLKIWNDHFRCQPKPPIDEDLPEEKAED
Nature of the test: Displacement of [3H]DPCPX from rat brain cortical membrane A1AR in absence of GTP by scintillation counting analysis. Format: cell membranes, Cortex, Cell membrane.

In test [3] the target is T2, Adenosine receptor A3 (Rattus norvegicus, UniProt P28647).
T2 sequence (P28647 whole entry): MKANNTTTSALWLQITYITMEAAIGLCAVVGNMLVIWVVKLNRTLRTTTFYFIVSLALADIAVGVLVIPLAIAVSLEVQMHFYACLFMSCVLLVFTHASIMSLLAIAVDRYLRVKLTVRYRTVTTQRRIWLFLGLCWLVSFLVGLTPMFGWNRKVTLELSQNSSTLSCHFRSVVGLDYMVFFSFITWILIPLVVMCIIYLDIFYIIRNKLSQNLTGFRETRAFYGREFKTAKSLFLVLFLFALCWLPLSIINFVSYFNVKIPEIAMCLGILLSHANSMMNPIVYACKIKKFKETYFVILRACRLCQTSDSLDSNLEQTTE
Nature of the test: Displacement of [3H]NECA from rat adenosine receptor A3 expressed in CHO cell membranes incubated for 60 mins by radioligand competition assay. On the set-up: species or system Cell membrane.

In a further test the target is T3, Adenosine receptor A2b (Rattus norvegicus, UniProt P29276).
T3 sequence (P29276 whole entry): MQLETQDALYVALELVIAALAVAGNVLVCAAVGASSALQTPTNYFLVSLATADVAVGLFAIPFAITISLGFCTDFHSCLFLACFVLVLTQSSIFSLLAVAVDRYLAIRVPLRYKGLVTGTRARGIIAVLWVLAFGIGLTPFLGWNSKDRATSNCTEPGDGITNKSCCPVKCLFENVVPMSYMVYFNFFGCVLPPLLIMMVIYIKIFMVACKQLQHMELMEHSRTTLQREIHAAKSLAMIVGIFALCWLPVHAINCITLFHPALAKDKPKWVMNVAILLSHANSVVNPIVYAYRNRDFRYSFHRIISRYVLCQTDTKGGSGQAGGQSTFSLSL
Nature of the test: Displacement of [3H]PSB-603 from rat adenosine receptor A2B expressed in CHO cell membranes incubated for 75 mins by radioligand competition assay. Further details: species or system Cell membrane. An outline of the steps:
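CHO membranes expressing human or rat A2B, [3H]PSB-603 0.3 nM. Nonspecific binding defined by 10 µM DPCPX. Preincubated 20 min with adenosine deaminase, then 75 min at rt in Tris-HCl pH 7.4 with 2.5% DMSO. Filters washed with ice-cold 50 mM Tris-HCl containing 0.1% BSA; scintillation counting.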

The target of test [4] is T1, Adenosine receptor A1. Nature of the test: Displacement of [3H]CCPA from rat adenosine receptor A1 by radioligand competition assay. An outline of the steps:
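A1 competition binding with [3H]CCPA, 0.5 nM. Membranes: CHO cells expressing human A1, or rat brain cortex. Membranes preincubated 20 min with adenosine deaminase (2 U/mL per mg protein). Incubation 90 min at rt in 50 mM Tris-HCl pH 7.4 with 2.5% final DMSO. Nonspecific binding defined by 10 µM 2-chloroadenosine. GF/B filtration, scintillation counting.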

The target in test [5] is T4, Adenosine receptor A3 (Homo sapiens, UniProt P0DMS8).
T4 sequence (P0DMS8 whole entry): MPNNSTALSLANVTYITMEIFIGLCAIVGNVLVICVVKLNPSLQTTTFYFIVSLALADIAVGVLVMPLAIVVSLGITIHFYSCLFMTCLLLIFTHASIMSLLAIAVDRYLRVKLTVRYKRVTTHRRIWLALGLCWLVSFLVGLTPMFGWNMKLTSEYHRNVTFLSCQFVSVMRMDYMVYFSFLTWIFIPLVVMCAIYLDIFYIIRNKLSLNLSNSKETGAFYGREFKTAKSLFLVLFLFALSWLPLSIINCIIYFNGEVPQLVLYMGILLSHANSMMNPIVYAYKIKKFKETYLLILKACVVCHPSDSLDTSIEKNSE
Nature of the test: Displacement of [3H]PSB-11 from human adenosine receptor A3 expressed in CHO cell membranes incubated for 60 mins by radioligand competition assay. On the set-up: species or system Cell membrane.

In test [6] the target is T1, Adenosine receptor A1. The test can be described thus: Displacement of [3H]CCPA from adenosine receptor A1 in rat brain cortex membranes incubated for 90 mins by radioligand competition assay. Type of test: cell membranes, Cell membrane.
Test [7] deals with T5, Adenosine receptor A3 (Homo sapiens) (UniProt P0DMS8).
T5 sequence (whole entry): T4 sequence (P0DMS8 whole entry)
Nature of the test: Displacement of [3H]PSB-11 from human adenosine receptor A3 expressed in CHO cell membranes at 0.1 uM incubated for 60 mins by radioligand competition assay. As to conditions: Cell membrane, filed as antagonist, dose 0.1 µM. An outline of the steps:
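CHO membranes expressing human A3, [3H]PSB-11 0.5 nM. Nonspecific binding defined by 100 µM R-PIA. Adenosine deaminase preincubation 20 min, then 60 min at rt in 50 mM Tris-HCl pH 7.4 with 2.5% DMSO. Filtered on GF/B, scintillation counted.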

In test [8] the target is T1, Adenosine receptor A1. The test can be described thus: Displacement of [3H]DPCPX from rat adenosine receptor A1 by radioligand competition assay. A digest of the protocol:
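Rat brain cortical membranes, [3H]DPCPX 0.4 nM. Nonspecific binding defined by 10 μM DPCPX. Curves run with and without 100 μM GTP. Incubation 90 min at rt in 50 mM Tris-HCl pH 7.4, after 20 min adenosine deaminase preincubation. Filtration, then scintillation counting. GTP shift is the IC50 with GTP divided by the IC50 without GTP.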

Adenosine receptor A2a (Rattus norvegicus), sequence (P30543 whole entry): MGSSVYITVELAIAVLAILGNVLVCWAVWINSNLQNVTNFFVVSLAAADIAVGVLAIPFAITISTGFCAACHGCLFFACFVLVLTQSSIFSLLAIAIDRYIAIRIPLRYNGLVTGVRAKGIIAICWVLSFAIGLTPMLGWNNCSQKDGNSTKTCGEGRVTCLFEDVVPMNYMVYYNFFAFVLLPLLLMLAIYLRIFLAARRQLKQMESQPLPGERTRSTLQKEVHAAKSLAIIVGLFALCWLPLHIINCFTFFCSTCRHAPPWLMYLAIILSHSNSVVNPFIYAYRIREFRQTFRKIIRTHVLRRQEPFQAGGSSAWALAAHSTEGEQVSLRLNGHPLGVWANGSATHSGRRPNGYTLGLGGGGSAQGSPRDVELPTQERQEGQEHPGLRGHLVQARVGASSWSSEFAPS

As usually defined, the inhibition is the share of the control response that was lost under treatment. In general, IC50 refers to the concentration needed to halve the response being measured. Usually Ki stands for a measure of affinity in units of concentration, obtained from inhibition or displacement. Higher therefore signals lower affinity. With `COc1ccc(C(=O)Nc2nc(-c3ccccc3)c(C(=O)c3ccc(C)cc3)s2)cc1`, the inhibition stood at 15% in [1] and 45% in test [7]. On Adenosine receptor A1 [2], this compound showed an IC50 of 0.0756 nM. Moreover, the inhibitory constant (Ki) was more than 10000 nM at Adenosine receptor A3 [3]; more than 100 nM at Adenosine receptor A2b; 0.529 nM on Adenosine receptor A1 [4]; more than 1000 nM at Adenosine receptor A3 [5]; 0.529 nM on Adenosine receptor A1 [6]; 0.0709 nM at Adenosine receptor A1 [8].
